Experimental findings from publication PMC8163102 (Angewandte Chemie (International ed. in English), 2020) are described below.

For test [1], the system named is 4T1 murine breast cancer lysates. The test is described as follows: Cleavage of ACC peptide substrates in tumor lysate. The test is classed as biochemical, mouse. The note with it: E64 10 μM preincubation, 4T1 lysate, acidic pH; Fig. 1D. In short, it runs like this:
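ACC-reporter peptide substrates were added to 4T1 murine breast cancer lysate at acidic pH, with or without prior preincubation with the cysteine cathepsin inhibitor E64 (10 μM). Cleavage velocity was plotted as mean ± SD, n=3.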

Another test concerns immortalized macrophages. The test is described as follows: Probe activation in cells by flow cytometry. The note with it: E64d pretreatment; Fig. S4. The format is cell-based.

On to `CC(C)C[C@H](NC(=O)[C@H]1O[C@@H]1C(=O)O)C(=O)NCCCCN=C(N)N` [E64], for which the “Effect of preincubation with the inhibitor on cleavage of ACC substrates 1-3” value in test [1] is “fully abrogated cleavage”.
For `CCOC(=O)[C@H]1O[C@@H]1C(=O)N[C@@H](CC(C)C)C(=O)NCCC(C)C` [E64d], the “Effect of inhibitor pretreatment on labelling of cells by probe 5” value with immortalized macrophages was “strongly diminished labelling”.
